Measurements from different studies.
Lines come from different studies, so protocols differ.
RIOK3: Serine/threonine-protein kinase RIO3 (RIOK3, Homo sapiens, UniProt O14730)
ACSL4: Long-chain-fatty-acid--CoA ligase 4 (ACSL4, Homo sapiens, UniProt O60488)

SMILES	target	read-out	action	technique	concentration	quantity	value
CCCCC(=O)Nc1ccc(-c2ccc3ncn(CCC)c(=O)c3c2)cn1	Serine/threonine-protein kinase MAK (MAK, Homo sapiens, UniProt P20794)	binding	–	competition with immobilised ligand	0.5 µM	remaining binding	71%
O=C(/C=C/c1ccc(O)c(O)c1)O[C@H](Cc1ccc(O)c(O)c1)C(=O)O	Peroxiredoxin-1 (PRDX1, Homo sapiens, UniProt Q06830)	thermal stability	–	DSF	800 µM	ΔTm	9.31 °C
CNS(=O)(=O)c1ccc(Nc2ncc(C(F)(F)F)c(N3CCC[C@](C)(O)C3)n2)c(C)c1	RIOK3	binding	–	competition with immobilised ligand	1 µM	remaining binding	99%
C#Cc1cc(-c2cc(Nc3nc(N[C@@H](C)c4ccc(F)cn4)ncc3Cl)n[nH]2)ccc1C=O	Non-receptor tyrosine-protein kinase TNK1 (TNK1, Homo sapiens, UniProt Q13470)	enzyme activity	inhibitor	–	0.2 µM	inhibition	74.8%
CCN1/C(=C/C(C)=O)Sc2ccc(F)cc21	5-hydroxytryptamine receptor 1B (HTR1B, Homo sapiens, UniProt P28222)	ligand displacement	–	radioligand	10 µM	inhibition	1.73%
Cc1cc(S(=O)(=O)N[C@H]2CC[C@H](CN3CCN(c4ccc(C5CCC(=O)NC5=O)cc4F)CC3)CC2)ccc1Nc1ncc(C(F)(F)F)c(N2CCC[C@](C)(O)C2)n1 (stereo partly drawn)	RIOK3	binding	–	competition with immobilised ligand	1 µM	remaining binding	58%
C1=C/COCc2cc(ccc2OCCN2CCCC2)Nc2nccc(n2)-c2cccc(c2)COC/1	Death-associated protein kinase 1 (DAPK1, Homo sapiens, UniProt P53355)	binding	–	–	0.1 µM	remaining binding	64%
C[C@]1(O)CCCN(c2nc(Nc3ccc(S(=O)(=O)N[C@H]4CC[C@H](CN5CCN(c6ccc(C7CCC(=O)NC7=O)cc6F)CC5)CC4)cc3Cl)ncc2C(F)(F)F)C1 (stereo partly drawn)	RIOK3	binding	–	competition with immobilised ligand	1 µM	remaining binding	52%
COc1ccc(CC2SC(=O)NC2=O)cc1 (stereo not drawn)	ACSL4	enzyme activity	inhibitor	–	10 µM	inhibition	13%
CN1CCc2c(c3ccccc3n2Cc2ccc(C(=O)NO)cc2)C1	Protein deacetylase HDAC6 (HDAC6, Homo sapiens, UniProt Q9UBN7)	enzyme activity	inhibitor	fluorescence	0.5 µM	inhibition	94.8%
CC1(COc2ccc(CC3SC(=O)NC3=O)cc2)CCCCC1 (stereo not drawn)	ACSL4	enzyme activity	inhibitor	–	10 µM	inhibition	20%
C[C@]1(O)CCCN(c2nc(Nc3ccc(S(=O)(=O)N[C@H]4CC[C@H](CN5CCN(c6ccc(C7CCC(=O)NC7=O)cc6F)CC5)CC4)cc3F)ncc2C(F)(F)F)C1 (stereo partly drawn)	Cyclin-dependent kinase 7 (CDK7, Homo sapiens, UniProt P50613)	binding	–	competition with immobilised ligand	1 µM	remaining binding	85%
